In PubChem BioAssay AID617 (SRMLSC, 2007):

Tested on: E. coli BW25113 ΔtolC growth inhibition, OD615
Assay: E. coli ΔtolC antibacterial growth inhibition – strain BW25113 ΔtolC::kan, dose response (AID 617)
How it was run: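 system = E. coli BW25113 tolC deletion strain (ΔtolC::kan), whole bacterial cells | technique = optical density (absorbance) at 615 nm | dosing = compounds in serially diluted dose-response series | times = bacterial growth with compound for 20 h, 37 °C | evaluation = growth-inhibition IC50 from four-parameter logistic curve, bounds set to 0% and 100%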

| Structure (SMILES) | IC50 |
| --- | --- |
| Cc1cccc(-n2ncc3c(NCc4ccc5c(c4)OCO5)ncnc32)c1 | 8.94 µM |
| c1ccc(Cn2nnc3c(N4CCN(Cc5ccc6c(c5)OCO6)CC4)ncnc32)cc1 | 22.6 µM |
| CC(C)(C)c1ccc(OCc2nc(-c3ccccn3)no2)c(Br)c1 | 6.81 µM |
| N=c1c2c(n(Cc3ccc(Cl)cc3Cl)c3c1CCC3)CCCC2 | 6.15 µM |
| COc1ccc(-c2[nH]c(-c3cccc(OC)c3)nc2SCC(=O)NCc2ccco2)cc1 | 11.1 µM |
| C=CCOC(=O)C(C#N)c1nc2ccccc2nc1N1CCN(Cc2ccccc2)CC1 (stereo unspecified) | 17.2 µM |
| COC(=O)C1=C(N)Oc2cc(C)n(Cc3ccco3)c(=O)c2C1c1cccc(Cl)c1 (stereo unspecified) | 26.5 µM |
| O=C(NC1CCCC1)c1sc(=S)n2c1[nH]c(=O)c1ccccc12 | 0.56 µM |
| C=CCc1cc(C)ccc1OCC(O)CN1CCN(c2ccccc2)CC1 (stereo unspecified) | 17 µM |
| COc1ccccc1N1CCN(C(c2ccc(Cl)cc2)c2nnnn2C(C)(C)C)CC1 (stereo unspecified) | 26.5 µM |
| O=C(NCc1ccco1)c1sc(=S)n2c1[nH]c(=O)c1ccccc12 | 1.26 µM |
| Cc1cccc(Nc2nc(-c3ccccn3)cs2)n1 | 0.68 µM |
| FC(F)(F)c1cccc(N2CCN(c3nnnn3-c3ccccc3)CC2)c1 | 20.8 µM |
| O=C(c1cccs1)N(Cc1nc2sc3c(c2c(=O)[nH]1)CCCC3)C1CCCC1 | 9.95 µM |
| CC(C)Cc1cc(C(=O)Nc2cc(Br)ccc2O)no1 | 5.72 µM |
| C#CCSc1nnc(-c2cccc3ccccc23)o1 | 12.2 µM |
| O=S(=O)(Nc1nc2ccccc2nc1NCc1ccco1)c1ccc(Cl)cc1 | 4.77 µM |
| Cc1[nH]n2c(=O)cc(C(C)(C)C)nc2c1-c1ccccc1 | 1.56 µM |
| c1ccc(-c2nc(NCc3ccco3)c3ccccc3n2)nc1 | 5.54 µM |

| Structure (SMILES) | IC50 |
| --- | --- |
| O=C(Cn1c2c(c(-c3ccccc3)cc1=O)CCCC2)N1CCCCCC1 | 6.09 µM |
| CCOC(=O)Cc1csc(NC(=O)c2csc3c2CCCC3)n1 | 16.4 µM |
| CCc1ccc2oc(=O)cc(CN(C)Cc3ccccc3)c2c1 | 12.9 µM |
| Cc1cc(=O)[nH]c(SCC(=O)Nc2nc(-c3ccccc3)cs2)n1 | 4.48 µM |
| COC(=O)c1ccc(NC(=O)CN2CCN(c3cccc(Cl)c3)CC2)cc1 | 21.7 µM |
| O=C(NC1CCCCC1)c1nc2c(nnn2Cc2ccccc2Cl)c(=O)[nH]1 | 6.11 µM |
| COc1cccc(-c2cc(C(=O)N3CC4(C)CC3CC(C)(C)C4)no2)c1 (stereo unspecified) | 11 µM |
| Cc1ccc(OCc2nc(C#N)c(N3CCN(Cc4ccccc4)CC3)o2)cc1 | 12.9 µM |
| Cc1c(CCC(=O)O)c(=O)oc2cc3occ(-c4ccc(F)cc4)c3cc12 | 5.48 µM |
| O=C(Nc1ccccc1N1CCCCC1)c1cccc(F)c1 | 15.2 µM |
| CC(C)(C)c1ccc(OCC(=O)NCc2ccco2)c(Br)c1 | 14.6 µM |
| CCCn1c(=O)c(C(=O)Nc2nnc(C)s2)c(O)c2ccccc21 | 12 µM |
| CN(C)c1nc(SCCOC(=O)Nc2ccccc2)nc(N(C)C)n1 | 12 µM |
| CC1CCN(S(=O)(=O)c2cccc(C(=O)NCc3cccs3)c2)CC1 | 33.4 µM |
| O=C(CSc1nnc(Cc2ccccc2)n1Cc1ccco1)NC12CC3CC(CC(C3)C1)C2 | 61.8 µM |
| N#Cc1cn(CCOc2ccccc2F)c2ccccc12 | 16.1 µM |
| COc1cccc(-c2nnc(NC(=O)c3ccc(S(=O)(=O)N4CCOCC4)cc3)o2)c1 | 0.99 µM |
| O=C(Nc1ccc(Cl)cc1)NC1CCCC1Cc1ccco1 (stereo unspecified) | 3.63 µM |
| Cc1ccc(C)c(Cn2c(CN(C)Cc3ccccc3)nc3c2c(=O)n(C)c(=O)n3C)c1 | 14.2 µM |

| Structure (SMILES) | IC50 |
| --- | --- |
| N#Cc1nc(COc2ccc(Br)cc2)oc1NCCCn1ccnc1 | 23.7 µM |
| COc1ccc(C/C(O)=C(\C#N)c2nc3ccccc3s2)cc1 | 5.12 µM |
| Cc1cc(NC(=O)c2noc3c2CCCC3)nn1Cc1ccc(Cl)cc1 | 18.4 µM |
| CCCc1cc(C(=O)Nc2cccc(Cl)c2)no1 | 14.6 µM |
| CCN(C1CCCCC1)S(=O)(=O)c1ccc(OC)c(C)c1 | 16.9 µM |
| COc1ccc(-n2c(C)cc(C(=O)COC(=O)Cn3cnc4ccccc43)c2C)cc1 | 3.33 µM |
| COc1ccc(CN(Cc2cc3cc4c(cc3[nH]c2=O)OCO4)C(=O)NC2CCCCC2)cc1 | 20.2 µM |
| COC(=O)c1c(C)oc2ccc(OC(=O)c3cccs3)cc12 | 9.49 µM |
| COc1ccccc1N1CCN(C(=O)c2cc(-c3ccc(C)cc3)on2)CC1 | 7.85 µM |
| Cc1cc(NC(=O)C2CCCCC2)nc2c1c(=O)oc1ccccc12 | 11.5 µM |
| CC(C)(C)C1CCC2(CC1)C(C#N)=C(SCC(=O)NC1CCCCC1)NC(=O)C2C#N (stereo unspecified) | 6.1 µM |
| O=C(O)C1CC=CCC1C(=O)Nc1ccc(S(=O)(=O)N2CCCc3ccccc32)cc1 (stereo unspecified) | 8.93 µM |
| Cc1nn(-c2ccccc2)c2sc(-c3n[nH]c(=S)o3)cc12 | 4.43 µM |
| CCc1ccccc1NS(=O)(=O)c1ccc2[nH]cc(C(=O)NCc3ccco3)c(=O)c2c1 | 22 µM |
| O=C(Nc1ccc2oc(Cc3ccc(Cl)cc3)nc2c1)c1cccnc1 | 53.9 µM |
| CCCN(CCC)S(=O)(=O)c1ccc(C(=O)Nc2nnc(-c3cccc(OC)c3)o2)cc1 | 0.26 µM |
| Cc1cccc(NC(=O)c2cc(NC(=O)C3CCCCC3C(=O)O)ccc2N2CCCCC2)c1 (stereo unspecified) | 6.1 µM |
| CCSc1nnc(NC(=O)CSc2nccn2-c2cccc(C)c2C)s1 | 5.29 µM |
